# Results gathered from unrelated publications.
# Each line is one published result; the experiments were not run side by side.
# KIT autoinhibited: Mast/stem cell growth factor receptor Kit, autoinhibited (KIT, Homo sapiens, UniProt P10721)
# KIT D816V: Mast/stem cell growth factor receptor Kit (KIT, Homo sapiens, UniProt P10721, D816V)
# KIT T670I/V559D: Mast/stem cell growth factor receptor Kit (KIT, Homo sapiens, UniProt P10721, T670I/V559D)
SMILES,target,observed,action,method,concentration,endpoint,value
C1=C/COCc2cc(ccc2OCCN2CCCC2)Nc2nccc(n2)-c2cccc(c2)COC/1,KIT autoinhibited,binding,,,0.1 µM,remaining binding,17%
C[C@H]1CC[C@H](n2c3cnccc3c3cnc(Nc4ccc5c(n4)CCN(C(=O)CO)C5)nc32)CC1,KIT D816V,cell-free assay,,,1 µM,remaining signal,3.6%
C=CC(=O)N1CCC([C@@H]2CCNc3c(C(N)=O)c(-c4ccc(Oc5ccccc5)cc4)nn32)CC1,"Mast/stem cell growth factor receptor Kit (KIT, Homo sapiens, UniProt P10721)",enzyme activity,inhibitor,,1 µM,inhibition,17%
C#Cc1cnc(Nc2ccnc(CO)c2)nc1Nc1ccccc1S(C)(=O)=NC#N (stereo not drawn),KIT T670I/V559D,cell-free assay,,,1 µM,remaining signal,79%
CC#CC(=O)N1CCC[C@H]1c1nc(-c2ccc(C(=O)Nc3ccccn3)cc2)c2c(N)nccn12,"Mast/stem cell growth factor receptor Kit (KIT, Homo sapiens, UniProt P10721, L576P)",enzyme activity,inhibitor,,1 µM,inhibition,13%
CN1CCN(C(=O)c2ccc(NC(=O)Nc3ccc(N(C)c4ccnc(Nc5ccc(CS(C)(=O)=O)cc5)n4)cc3)cc2)CC1,KIT D816V,binding,,,1 µM,remaining binding,23%
CCCCC(=O)Nc1ccc(-c2ccc3ncn(CCC)c(=O)c3c2)cn1,KIT autoinhibited,binding,,competition with immobilised ligand,0.5 µM,remaining binding,97%
COc1ccc2[nH]c3c4[nH]c5ccc(OC)cc5c4c4c(c3c2c1)C(=O)NC4=O,KIT T670I/V559D,binding,,,1 µM,remaining binding,49%
N#Cc1ccc(NC(=O)Nc2ccccc2)cc1,KIT T670I/V559D,cell-free assay,,competition with immobilised ligand,25 µM,remaining binding,57%
Cc1ccc(NC(=O)c2ccnc(C(F)(F)F)c2)cc1-c1cc(OCCO)nc(N2CCOCC2)c1,"Mast/stem cell growth factor receptor Kit (KIT, Homo sapiens, UniProt P10721, V559D/V654A)",binding,,,1 µM,remaining binding,91%
CO[C@@H]1[C@H](N(C)C(=O)c2ccccc2)C[C@H]2O[C@]1(C)n1c3ccccc3c3c4c(c5c6ccccc6n2c5c31)C(=O)NC4,KIT D816V,enzyme activity,inhibitor,,1 µM,inhibition,96%
COc1ccc2oc(-c3ccc4nc(N)oc4c3)c/c(=N\c3ccccc3NC(=O)CCN)c2c1,"Mast/stem cell growth factor receptor Kit (KIT, Homo sapiens, UniProt P10721, V654A)",cell-free assay,,,1 µM,remaining signal,102%
